Compound activity: PubChem BioAssay, several laboratories
ZTA counter = blocks Epstein-Barr virus ZTA, an EBNA-1 counter-screen; actives 0.15% (n = 320,000); ZTA-DNA binding, fluorescence polarization; AID 2234; inhibition, % at 11 µM; P03206; in the data active = inhibition above about 33%
Target sequence (P03206 whole entry, looked up): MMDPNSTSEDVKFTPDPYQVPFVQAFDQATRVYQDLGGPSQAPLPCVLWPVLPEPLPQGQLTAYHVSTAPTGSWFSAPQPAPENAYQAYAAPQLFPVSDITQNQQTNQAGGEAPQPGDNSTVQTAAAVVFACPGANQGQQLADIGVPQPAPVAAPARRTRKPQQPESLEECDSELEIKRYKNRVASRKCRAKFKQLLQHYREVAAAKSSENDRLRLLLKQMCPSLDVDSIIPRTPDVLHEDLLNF
EBNA-1 inhibitor = blocks EBNA-1 binding to DNA | EBNA-1 DNA binding, fluorescence polarization | inhibition, % at 14.8 µM | actives 0.34% (n = 300,000) | AID 1950; in the data active = inhibition above about 28%
HCV NS3 hel inh = inhibitors of Hepatitis C virus NS3 helicase; NS3 helicase DNA unwinding, Cy5 molecular beacon fluorescence; actives 0.56% (n = 290,000); AID 1800; inhibition, % at 10.9 µM;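 active = inhibition above the mean of all tested compounds plus 3 SD, set per campaign, cut at about 35% in these data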;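 also: 0% = DMSO wells and 100% = thioflavine S control wells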
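Assay system – hepatitis C virus NS3 helicase domain fragment enzyme · Buffer or medium – MOPS pH 6.5, MgCl2, DTT, Tween20, BSA · Reagent – Cy5/quencher beacon DNA duplex and ATP to start · Compound – single 10.9 µM dose · Timing – 1 h at 25 °C · Technique – Cy5 beacon fluorescence read at start and 1 h · Measure – % inhibition of unwinding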
M18AAP inhibitor = blocks P. falciparum M18 aspartyl aminopeptidase. recombinant PfM18AAP, H-Glu-NHMec fluorogenic cleavage. inhibition, % at 7.35 µM. actives 1.2% (n = 290,000);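 active = inhibition above the campaign mean inhibition over all tested compounds plus 3 SD, cut at about 28% in these data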;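 also: 0% = plate median of test compound wells and 100% = 2 mM ZnCl2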
HCV core dimer = blocks dimerization of HCV core protein. inhibition, % at 5 µM. AID 1899. TR-FRET GST/Flag-core106 dimerization, 1536-well. actives 0.33% (n = 300,000);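 active = inhibition above the mean of all tested compounds plus 3 SD, set per screening campaign, cut at about 45% in these data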
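Assay system: GST-tagged and Flag-tagged HCV core protein residues 1-106 / Times: compound-protein-antibody incubation 4 h at 22.5 °C / Signal: time-resolved FRET, ex 340 nm, em 617 and 671 nm / Evaluation: % inhibition based on acceptor/donor emission ratio / Benchmarks: wells lacking GST-core106 and wells with excess unlabelled core106 / Repeats: singlicate, one well per compound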
ALR inh = inhibitors of human sulfhydryl oxidase ALR | inhibition, % (test concentration not listed) | purified ALR, DTT oxidation, H2O2 HRP-luminol luminescence | P55789 | actives 3.8% (n = 290,000);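 active = mean replicate inhibition above about 79%, with every replicate also reaching it, limit read from the data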
Target sequence (P55789 whole entry, looked up): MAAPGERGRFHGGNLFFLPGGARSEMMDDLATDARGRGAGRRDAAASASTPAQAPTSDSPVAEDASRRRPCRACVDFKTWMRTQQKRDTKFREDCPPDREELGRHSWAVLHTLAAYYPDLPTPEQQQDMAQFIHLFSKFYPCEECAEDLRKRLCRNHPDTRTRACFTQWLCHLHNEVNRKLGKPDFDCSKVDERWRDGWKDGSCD
Active calls of the source: *. An excerpt weighted towards active compounds, which were near 5.2% of everything screened.

Screening Cc1ccc(NC2CC(=O)N(c3ccc(N4CCCCC4)cc3)C2=O)cc1 (stereo not drawn) returned ZTA counter 0.1, EBNA-1 inhibitor -4.0, HCV NS3 hel inh 6.7, M18AAP inhibitor -7.6, HCV core dimer 26.0 and ALR inh -3.6.
`CC(=O)NC(Cc1ccc(C)cc1)C(=O)NC1CCN(S(=O)(=O)c2ccccc2)CC1` (stereo not drawn) gave ZTA counter -14.0, EBNA-1 inhibitor -1.7, HCV NS3 hel inh -2.6, M18AAP inhibitor 0.7 and HCV core dimer 0.2.
O=C(Nc1ccccc1)C1=C[C@@H](C2CCCCC2)C[C@@H](OCc2ccc(CO)cc2)O1 was read as ZTA counter 4.1, EBNA-1 inhibitor 4.3, HCV NS3 hel inh 4.9, M18AAP inhibitor 4.2 and HCV core dimer 2.5.
Screening CC(=O)NC(CC(=O)Nc1ccc(S(=O)(=O)NC2=NCCCCC2)cc1)c1ccccc1 (stereo not drawn) returned ZTA counter 5.3 and ALR inh -8.1.
For CC1CCN(C(=O)CN2C(=O)NC(c3ccccc3)(c3ccccc3)C2=O)CC1 the results were ZTA counter 2.6.
Screening CC(CCc1ccccc1)NC(=O)C(=O)Nc1ccccc1 (stereo not drawn) returned ZTA counter -7.2, EBNA-1 inhibitor 0.0, HCV NS3 hel inh -2.7, M18AAP inhibitor -3.6 and HCV core dimer 8.6.
Screening O=C(/C=C/c1ccco1)Nc1cccc(S(=O)(=O)N2CCOCC2)c1 returned ZTA counter -2.5, EBNA-1 inhibitor -4.9, HCV NS3 hel inh 5.2, M18AAP inhibitor -7.5, HCV core dimer 6.4 and ALR inh 7.4.
Screening Cc1cccc2sc(NNC(=O)c3cc(-c4cccs4)nc4ccccc34)nc12 returned ZTA counter 3.6, EBNA-1 inhibitor -9.8, HCV NS3 hel inh 13.3, M18AAP inhibitor 31.4*, HCV core dimer 4.8 and ALR inh 3.3.
Screening CCc1nnc(NCC(=O)N2CCc3ccccc32)s1 returned ZTA counter -9.6, EBNA-1 inhibitor 1.6, HCV NS3 hel inh 12.6, M18AAP inhibitor 2.5, HCV core dimer 88.2* and ALR inh -5.9.
Screening COCCCN(C(=O)c1ccccc1F)c1nc(-c2ccc(OC)cc2)cs1 returned ZTA counter -0.8, EBNA-1 inhibitor -9.0, HCV NS3 hel inh 4.7, M18AAP inhibitor 5.6, HCV core dimer 9.9 and ALR inh -7.2.
COc1cc(/C=N/n2c(COc3ccccc3)n[nH]c2=S)cc(Br)c1O was read as ZTA counter -1.4, EBNA-1 inhibitor -5.3, HCV NS3 hel inh 7.8, M18AAP inhibitor 30.8*, HCV core dimer -4.7 and ALR inh 97.0*.
For O=C(NNC(=S)Nc1ccccc1)c1ccncc1 the results were ZTA counter -5.0, EBNA-1 inhibitor 3.7, HCV NS3 hel inh 6.0, M18AAP inhibitor 6.9, HCV core dimer 4.6 and ALR inh 63.9.
CN(C(=O)Cn1nc(C(=O)O)c2ccccc2c1=O)C1CCCCC1 was read as ALR inh 0.4.
`COc1ccccc1/C=c1\sc2nc(-c3cccs3)nn2c1=O` gave HCV NS3 hel inh 14.0 and M18AAP inhibitor -4.5.
OCn1ncn(-c2ccccc2)c1=S was read as ZTA counter -2.1, EBNA-1 inhibitor 1.6, HCV NS3 hel inh -1.1, M18AAP inhibitor 6.0, HCV core dimer 1.9 and ALR inh 92.1*.
`O=C(CSc1ccc2c(c1)OCCO2)NCc1ccco1` gave ZTA counter -8.2, EBNA-1 inhibitor 2.7, HCV NS3 hel inh 9.5, M18AAP inhibitor 1.3, HCV core dimer 19.4 and ALR inh 97.8*.
For Oc1ccccc1N1CCN(CC(O)COCc2ccccc2Cl)CC1 (stereo not drawn) the results were ZTA counter -5.2, EBNA-1 inhibitor -3.5, HCV NS3 hel inh -8.6, M18AAP inhibitor -12.5, HCV core dimer -2.2 and ALR inh 99.0*.
